Experimental data as given in ChEMBL document CHEMBL1121810, “Antihypertensive activity of 6-arylpyrido[2,3-d]pyrimidin-7-amine derivatives” (1981).

Legend:
Assay type in all cases: functional
Settings in all cases: route oral
Rattus norvegicus [1] = experiment: Effect on heart rate of spontaneously hypertensive rats, 2 hr after peroral administration at 50 mg/kg
Outline: (§1)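 Heart rate was derived from the pulsatile arterial pressure signal in conscious catheterized male SHR (22-24 weeks, 250-350 g), with continuous monitoring sampled 3 min per 30 min. Drug was given by gavage as a 4% gum acacia suspension at 2 mL/kg, dose as free base, to groups of 3-4 rats with mean pressure >150 mmHg. Individual 30-min means were compared with pretreatment values.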

Rattus norvegicus [2] = experiment: Effect on heart rate of spontaneously hypertensive rats, 10 hr after peroral administration at 50 mg/kg; outline: as §1
Rattus norvegicus [3] = experiment: Effect on heart rate of spontaneously hypertensive rats, 24 hr after peroral administration at 50 mg/kg; outline: as §1
Rattus norvegicus [4] = experiment: Maximum percent decrease in heart rate of spontaneously hypertensive rats, 10 hr after peroral administration of 50 mg/kg of compound; outline: as §1
Rattus norvegicus [5] = experiment: Effect on heart rate of spontaneously hypertensive rats, 24 hr after peroral administration of 10 mg/kg of compound; outline: as §1
Rattus norvegicus [6] = experiment: Effect on heart rate of spontaneously hypertensive rats, 10 hr after peroral administration of 10 mg/kg of compound; outline: as §1
Rattus norvegicus [7] = experiment: Effect on heart rate of spontaneously hypertensive rats, 2 hr after peroral administration of 10 mg/kg of compound; outline: as §1
Rattus norvegicus [8] = experiment: Maximum percent decrease in heart rate of spontaneously hypertensive rats, 6 hours after peroral administration of 50 mg/kg of compound
Outline: (§2)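 Conscious male SHR (Kyoto-Wistar origin, 22-24 weeks, 250-350 g; mean BP >150 mmHg, pulse pressure >25 mmHg) with indwelling catheters, ~0.8 mL heparinized saline/day. Dosed by gavage as a 4% gum acacia suspension, 2 mL/kg, free-base doses, 3-4 rats per group. Heart rate was derived from the pulsatile pressure signal, sampled 3 min every 30 min, and 30-min means were compared with pretreatment values.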

Rattus norvegicus [9] = experiment: Maximum percent decrease in heart rate of spontaneously hypertensive rats, 8 hours after peroral administration of 50 mg/kg of compound; outline: as §2
Rattus norvegicus [10] = experiment: Effect on heart rate of spontaneously hypertensive rats, 18 hr after peroral administration of 50 mg/kg of compound; outline: as §1
Rattus norvegicus [11] = experiment: Maximum percent decrease in heart rate of spontaneously hypertensive rats, 10 hours after peroral administration of 50 mg/kg of compound; outline: as §1
Rattus norvegicus [12] = experiment: Blood pressure rating in spontaneously hypertensive rats, 2 hr after peroral administration of 50 mg/kg of compound
Outline: (§3)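 Conscious male SHR (Kyoto-Wistar origin, 22-24 weeks, 250-350 g) with indwelling catheters, given about 160 units heparin/day in saline. Only rats with mean blood pressure >150 mmHg and pulse pressure >25 mmHg were used, in groups of 3-4. Dosing was oral gavage at 2 mL/kg in 4% gum acacia suspension, as free base. Pressure was sampled 3 min of every 30 min, and 30-min means were compared with pretreatment values.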

Rattus norvegicus [13] = experiment: Blood pressure rating in spontaneously hypertensive rats, 24 hr after peroral administration of 50 mg/kg of compound; outline: as §3
Rattus norvegicus [14] = experiment: Blood pressure rating in spontaneously hypertensive rats, 10 hr after peroral administration of 50 mg/kg of compound; outline: as §3
Rattus norvegicus [15] = experiment: Maximum percent decrease in heart rate of spontaneously hypertensive rats, 2 hours after peroral administration of 50 mg/kg of compound; outline: as §1
Rattus norvegicus [16] = experiment: Maximum percent decrease in heart rate of spontaneously hypertensive rats, 4 hr after peroral administration of 50 mg/kg of compound; outline: as §1
Rattus norvegicus [17] = experiment: Max effect on heart rate of spontaneously hypertensive rats, 3-5 hr after peroral administration of 10 mg/kg of compound; outline: as §1
Rattus norvegicus [18] = experiment: Maximum percent decrease in heart rate of spontaneously hypertensive rats, 3 hours after peroral administration of 50 mg/kg of compound; outline: as §1

Compound | Activity rating (Rattus norvegicus [1]) | Activity rating (Rattus norvegicus [2]) | Activity rating (Rattus norvegicus [3]) | other results
Cc1ncc2cc(-c3ccccc3C(F)(F)F)c(N)nc2n1 | 0 | 0 | 0 | 
Nc1nc2nc(CO)ncc2cc1-c1c(Cl)cccc1Cl | 0 | 1 | 1 | Decrease (Rattus norvegicus [4]): 17%
Cc1ncnc2nc(N)c(-c3c(Cl)cccc3Cl)cc12 | 2 | 2 |  | Activity rating (Rattus norvegicus [5]): 0; Activity rating (Rattus norvegicus [6]): 0; Activity rating (Rattus norvegicus [7]): 0; Decrease (Rattus norvegicus [8]): 26%
Nc1nc2nc(C(F)(F)F)ncc2cc1-c1c(Cl)cccc1Cl | 0 | 0 | 0 | 
Cc1ncc2cc(-c3ccc(Cl)cc3Cl)c(N)nc2n1 | 0 | 1 | 1 | Decrease (Rattus norvegicus [9]): 13%
Cc1ncc2cc(-c3cccc(Cl)c3Cl)c(N)nc2n1 | 0 | 0 | 0 | 
Cc1ncc2cc(-c3ccccc3I)c(N)nc2n1 | 0 | 0 | 0 | 
Cc1cccc(Cl)c1-c1cc2cncnc2nc1N | 1 | 2 |  | Activity rating (Rattus norvegicus [10]): 1; Decrease (Rattus norvegicus [11]): 21%
Cc1nc(N)c2cc(-c3c(Cl)cccc3Cl)c(N)nc2n1 | 0 | 0 | 0 | 
Nc1nc2ncncc2cc1-c1ccccc1 | 0 | 0 | 0 | 
CCOc1nc(C)nc2nc(N)c(-c3c(Cl)cccc3Cl)cc12 |  |  |  | Activity rating (Rattus norvegicus [12]): 0; Activity rating (Rattus norvegicus [13]): 0; Activity rating (Rattus norvegicus [14]): 0
Cc1ncc2cc(-c3ccc([N+](=O)[O-])cc3)c(N)nc2n1 |  |  |  | Activity rating (Rattus norvegicus [12]): 0; Activity rating (Rattus norvegicus [13]): 0; Activity rating (Rattus norvegicus [14]): 0
Cc1ccccc1-c1cc2cncnc2nc1N | 1 | 1 | 0 | Decrease (Rattus norvegicus [15]): 18%; Activity rating (Rattus norvegicus [5]): 0; Activity rating (Rattus norvegicus [6]): 0; Activity rating (Rattus norvegicus [7]): 0
Cc1ncc2cc(-c3ccccc3Br)c(N)nc2n1 | 1 | 1 | 0 | Decrease (Rattus norvegicus [16]): 19%; Activity rating (Rattus norvegicus [17]): 0
Cc1ncc2cc(-c3cccnc3)c(N)nc2n1 | 0 | 0 | 0 | 
Nc1nc2ncncc2cc1-c1ccccc1I | 0 | 0 | 1 | Decrease (Rattus norvegicus [9]): 11%
Cc1ncc2cc(-c3ccc(Cl)cc3)c(N)nc2n1 | 0 | 0 | 0 | 
Cc1ncc2cc(-c3ccccc3)c(N)nc2n1 | 0 | 0 | 0 | 
CCc1ncc2cc(-c3c(Cl)cccc3Cl)c(N)nc2n1 | 0 | 1 | 0 | Decrease (Rattus norvegicus [8]): 15%
Cc1ccccc1-c1cc2cnc(C3CC3)nc2nc1N |  |  |  | Activity rating (Rattus norvegicus [12]): 0; Activity rating (Rattus norvegicus [13]): 0; Activity rating (Rattus norvegicus [14]): 0
COCc1ncc2cc(-c3c(Cl)cccc3Cl)c(N)nc2n1 |  |  |  | Activity rating (Rattus norvegicus [12]): 1; Decrease (Rattus norvegicus [18]): 14%; Activity rating (Rattus norvegicus [13]): 1; Activity rating (Rattus norvegicus [14]): 1
Cc1ncc2cc(-c3ccccc3F)c(N)nc2n1 | 0 | 0 | 0 | 
CCc1ncc2cc(-c3ccccc3C)c(N)nc2n1 | 0 | 0 | 0 | 
